# Screening results from PubChem BioAssay.
# A selection: hits, their analogues and other compounds. The true share with any hit is near 3.6%.
# AHR act = human AHR activation; AID 2796; hit rate 2.5% among 320,000; AHR-responsive luciferase reporter cells, luminescence; P35869; activation, % at 5 µM; in the data active = activation above about 47%;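 also: 0% = vehicle wells and 100% = reference agonist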
# Target sequence (P35869 whole entry, looked up): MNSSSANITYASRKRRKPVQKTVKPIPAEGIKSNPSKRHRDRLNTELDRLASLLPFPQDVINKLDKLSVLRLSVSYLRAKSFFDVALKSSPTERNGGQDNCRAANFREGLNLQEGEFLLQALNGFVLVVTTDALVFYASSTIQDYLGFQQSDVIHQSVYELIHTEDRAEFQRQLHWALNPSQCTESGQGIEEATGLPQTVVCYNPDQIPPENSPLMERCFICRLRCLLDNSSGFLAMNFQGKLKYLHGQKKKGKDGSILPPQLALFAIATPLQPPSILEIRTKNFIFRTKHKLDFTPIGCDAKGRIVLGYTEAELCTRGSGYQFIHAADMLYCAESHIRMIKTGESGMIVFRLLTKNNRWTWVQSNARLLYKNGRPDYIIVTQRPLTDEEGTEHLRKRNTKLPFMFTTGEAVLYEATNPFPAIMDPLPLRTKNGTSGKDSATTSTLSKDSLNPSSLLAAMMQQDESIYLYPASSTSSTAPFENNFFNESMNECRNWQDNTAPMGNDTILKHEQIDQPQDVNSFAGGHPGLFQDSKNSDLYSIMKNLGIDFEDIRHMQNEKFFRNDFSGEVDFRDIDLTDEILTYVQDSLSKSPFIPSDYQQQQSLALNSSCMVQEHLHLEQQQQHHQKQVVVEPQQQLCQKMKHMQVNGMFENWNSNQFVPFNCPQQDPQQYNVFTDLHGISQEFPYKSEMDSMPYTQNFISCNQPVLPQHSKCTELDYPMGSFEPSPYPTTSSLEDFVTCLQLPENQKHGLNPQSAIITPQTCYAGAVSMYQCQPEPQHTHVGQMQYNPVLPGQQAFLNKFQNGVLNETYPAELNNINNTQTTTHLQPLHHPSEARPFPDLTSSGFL
# PERK inhibitor = blocks human PERK kinase; Q9NZJ5; CHO PERK-DD fusion, SEAP luminescence translation reporter; inhibition, % at 5.6 µM; hit rate 0.17% among 220,000; AID 1416;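 active = inhibition above the mean inhibition of all tested compounds plus 3 SD, set separately per screening campaign, cut at about 2.9% in these data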;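 also: PERK kinase domain activated by AP20187 dimerizer at 100 nM; 0% = DMSO with dimerizer and 100% = rapamycin at 8.4 µM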
# STAT3 activator = activators of IL-6 induced STAT3 signaling; hit rate 0.91% among 190,000; U3A cells, IL-6 STAT3-luciferase reporter, luminescence; 100% = signal with IL-6 EC80 alone; AID 871; activation (% of control), % at 5.6 µM;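 active = activation above the screen-wide mean of compound activation plus 3 SD, cut at about 130% in these data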;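 also: 0% = background luminescence of wells with medium and substrate only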
#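 Assay system – human STAT1-deficient U3A cells with stable STAT3-luciferase reporter · Also added – IL-6 (33 ng/mL) · Schedule – compound 1 h, then IL-6 6 h at 37 °C · Technique – reporter luminescence signal · Evaluation – % activation versus median of IL-6-stimulated wells · Benchmarks – IL-6-only wells as 100% reference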
# HSF1 inhib = HSF1 inhibition. NIH3T3-HGL HSE-luciferase, MG132-induced, luminescence 8 h; stronger effect = lower value. activity change, negative = inhibition, % at 7.5 µM (by protocol). hit rate 0.77% among 300,000;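 active = more than half of replicate wells show activity change below -50%, luminescence cut by over half; inconclusive = some wells, but at most half, below -50%; inactive = no replicate well below -50%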;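 also: luciferase reports HSF-1 transcriptional activity via heat shock element; 0% = median of DMSO wells and -100% = zero luminescence signal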
# Hsp70 activator = transcriptional activators of Hsp70 | HeLa Hsp70 promoter luciferase reporter, luminescence; scaled: vehicle 0, proteasome-inhibitor control 100% | activation, % at 10 µM | hit rate 0.04% among 200,000 | AID 1203;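 active = activation above the mean across all tested compounds plus 3 SD, cutoff set per campaign, cut at about 5.5% in these data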;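 also: 100% = MG132 at 30 µM as the positive control and 0% = DMSO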
# PolyA inh = yeast polyadenylation inhibition. S. cerevisiae SKY197-pL101 polyadenylation reporter, beta-gal luminescence; efflux-impaired pdr1/pdr3 knockout yeast; score 100 = 6 SD above DMSO. activity score, % at 12 µM. hit rate 0.02% among 300,000. AID 1875;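 active = lowest replicate activity score at least 50, where 100 means six control SD above control mean; inconclusive = lowest score under 50 but half or more replicates reach 50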;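 also: yeast exposed to compound for 9 h at 30 °C; higher score means more reporter readthrough which indicates perturbed polyadenylation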
# * hit, by the source's call; ? = inconclusive; . = no result given.
SMILES,AHR act,PERK inhibitor,STAT3 activator,HSF1 inhib,Hsp70 activator,PolyA inh
C/C(=N\NC(=O)CCC(=O)N/N=C(\C)c1ccc(C)o1)c1ccc(C)o1,74*,.,.,-10,.,-10
Cc1ccc(C(=O)Nc2nc(-c3cccnc3)cs2)o1,70*,0,87,9,0,-19
O=C(CN1C(=O)NC2(CCOc3ccccc32)C1=O)NCCc1ccccc1 (configuration not stated),12,.,.,.,.,.
O=C(N/N=C/c1ccc2c(c1)OCO2)c1cccs1,97*,0,92,18,0,6
COc1ccc(-c2nc(NCCCN(C)C)c3ccccc3n2)cc1,26,.,.,7,.,0
CCCCN1C=CC(=C2C(=O)c3ccccc3C2=O)C=C1,-14,1,10,-82*,-1,14
O=C1C(Cc2ccccc2)Nc2ncnc(N3CCN(c4ccccc4)CC3)c2N1Cc1ccccc1 (configuration not stated),3,.,.,-67*,.,26
CC(C)(C)CN1CCN(CC#Cc2ccccc2)CC1CCO (configuration not stated),59*,.,.,-2,.,4
Cn1cc(C(=O)N/N=C/c2cccs2)c2ccccc21,109*,0,110,19,0,-3
CN1C(=O)/C(=C/c2cn(CC(=O)NCc3ccco3)c3ccccc23)NC1=S,58*,0,105,1,0,-17
CC(=Nc1cccc(C)c1)c1sc2ccccc2c1O,45,-1,138*,24,0,-17
O=C(N/N=C\c1ccco1)Nc1cccc(Cl)c1,52*,0,102,30,0,10
COc1c2ccoc2nc2c(OC)c(OCC(OC(C)=O)C(C)(C)O)ccc12 (configuration not stated),1,1,.,3,0,-11
CC(=O)c1c(C)[nH]c(C(=O)Nc2cccc3ccccc23)c1C,110*,.,.,6,.,-3
Cc1ccc(C(=O)Nc2nc3ccccc3s2)s1,79*,0,70,15,0,8
COc1ccc2cc(C(=O)C3CCCN(C(=O)c4cncs4)C3)ccc2c1 (configuration not stated),59*,.,.,9,.,-38
COc1ccc(C(CNC(=O)c2cc3ccccc3o2)N2CCCC2)cc1 (configuration not stated),5,.,.,.,.,.
COc1ccc(Cl)cc1C(=O)OCC(=O)c1ccc[nH]1,1,.,.,.,.,.
CSc1nc2sc3c(c2c(=O)n1CC(C)C)CC(C)(C)OC3,0,0,.,-10,.,6
Cc1sc(NC(=O)c2cccs2)nc1-c1ccccc1,29,-1,84,19,0,-19
Cc1ccc(Cl)cc1NC(=O)C1COc2ccccc2O1 (configuration not stated),-1,.,.,-64*,.,0
COc1cccc(CN(C)C(=O)c2cccc(OCc3ccccc3)c2)c1,7,.,.,4,.,-27
Cc1cc2nc(-c3ccc(SCC(=O)N4CCOCC4)nc3)[nH]c2cc1C,60*,-1,94,15,0,-3
O=C(CCCSc1nc2ccccc2[nH]1)Nc1nnc(C2CC2)s1,31,0,107,1,0,4
CCOC(=O)C1=C(N)OC2=C(C(=O)CC(C)(C)C2)C1c1ccccc1OCC#N (configuration not stated),0,0,104,-57*,0,0
SMILES,AHR act,PERK inhibitor,STAT3 activator,HSF1 inhib,Hsp70 activator,PolyA inh
CCc1cccc(NC(=O)CCC(=O)N2CCSc3ccccc32)c1,2,.,.,0,.,9
CC(=O)Nc1ccc(NC(=O)C2CCN(C(=O)NC3CCCCC3)CC2)cc1,1,.,.,-3,.,3
CCCCCCCCCCCCCCCC(=O)OC[C@H](COP(=O)([O-])OCC[N+](C)(C)C)OC(=O)CCCCCCCCCCCCCCC,.,3.0*,104,-31,0,-2
CCOc1ccc(Br)cc1S(=O)(=O)NC1CCCC1,0,.,.,.,.,.
CCCCN1C(=O)C(=O)N(CC(=O)Nc2cc(Cl)ccc2OC)C1=O,6,.,.,.,.,.
CCOC(=O)C1(Cc2ccccc2C)CCCN(S(=O)(=O)CC)C1 (configuration not stated),0,.,.,-8,.,-25
CN1CCN(c2ncnc3c2[nH]c2ccc(F)cc23)CC1,15,0,103,2,0,0
O=C1NC(c2cccs2)Nc2ccccc21 (configuration not stated),52*,1,93,25,0,7
O=C(N/N=C/c1ccc2c(c1)OCO2)c1ccc2c(c1)OCCO2,47,1,109,-55*,1,7
Cc1ccc(NC(=O)CSc2nnc(-c3cccs3)o2)cc1S(=O)(=O)N(C)C,56*,1,97,12,0,2
Cc1ccc(C(=O)Nc2nc3ccc(S(C)(=O)=O)cc3s2)s1,1,0,92,19,0,-2
N/C(=N\OC(=O)c1ccc([N+](=O)[O-])cc1Cl)c1ccccn1,18,.,.,-10,.,-11
CCc1nnc(NC(=O)c2ccc3ccccc3n2)s1,28,0,127,11,0,-15
Cc1ccc(NC(=O)c2cc(C)n(-c3cccc(C)c3)c2C)cc1,-8,1,89,-70*,0,-13
COc1ccc(-c2cc(-c3ccccc3)nc(NN)n2)cc1OC,65*,.,.,0,.,6
Cc1ccc(S(=O)(=O)N2CCOCC2)cc1NC(=O)COC(=O)/C=C/c1ccc(F)cc1,0,.,.,.,.,.
COc1ccc(/C(C)=N/Nc2nc3ccccc3nc2C)cc1OC,77*,-2,.,-7,.,41
Cc1onc(-c2ccccc2Cl)c1C(=O)Nc1ccc(OCC(=O)N2CCOCC2)cc1,-3,1,90,-85*,0,-17
NNc1nc(-c2ccccc2)nc2sc3c(c12)CCCC3,75*,0,139*,-43,0,-20
Cc1cccc(NC(=S)c2nc3ccccc3s2)c1,76*,1,134*,0,0,-16
O=C(CCCCn1c(=O)[nH]c2ccsc2c1=O)NCc1cccnc1,0,1,105,-56*,0,0
O=c1c2ccccc2[nH]c(=S)n1CCCN1CCC(Cc2ccccc2)CC1,2,.,.,3,.,-1
O=C(Cc1cccs1)Nc1nc2c(ccc3ccccc32)s1,60*,0,159*,15,0,6
Cc1ccccc1CSc1nnc(-c2cnccn2)n1C,-3,-1,.,-11,.,2
NS(=O)(=O)c1ccc(CCNC(=O)c2ccc(C#CC3(O)CCCCC3)cc2)cc1,0,0,87,-54*,0,-24
COc1ccc(-c2cc(C(=O)NC(Cc3cc4ccccc4[nH]3)C(=O)O)c(C)o2)cc1OC (configuration not stated),15,2,122,-7,0,3
Cc1cc(C(=O)c2ccccc2)c(NC(=O)CCl)s1,2,1,105,21,0,-31
CC[n+]1c(/C=C/Nc2ccccc2)oc2ccccc21,109*,0,84,-45,0,3
Cc1ccccc1-n1c(SCC(=O)Nc2ccccc2Cl)nc2n[nH]c(C)c2c1=N,62*,.,.,16,.,1
O=C(NC1CCCCC1)N1CCN(c2ccccc2Cl)CC1,-2,.,.,-1,.,-7
